Assay results gathered from unrelated publications.
Compare with care: the assays were run in different laboratories.
Target: Acetylcholinesterase (ACHE, Homo sapiens, UniProt P22303)
Mode: inhibitor

O=C(NCCN1CCCCC1)c1ccc([N+](=O)[O-])cc1
IC50 (enzyme activity; Ellman): 2.4 µM

O=[N+]([O-])c1c[nH]c(-c2n[nH]c(=S)n2/N=C/c2ccc(F)cc2)c1
IC50 (enzyme activity; Ellman): 8.2 µM

O=C(NCCN1CCCCC1)c1cccc([N+](=O)[O-])c1
IC50 (enzyme activity; Ellman): 2 µM

Cn1cc(-c2cc(C(=O)NN=Cc3ccccc3F)no2)c2ccccc21
IC50 (enzyme activity): > 100 µM

COc1cccc(C(=O)NCCN2CCCCC2)c1
IC50 (enzyme activity; Ellman): 5.2 µM

C#CCN(C)CCCCCCOCc1ccc(CN(C)c2c3c(nc4ccc(C)cc24)CCCC3)cc1
IC50 (enzyme activity; Ellman): 45.8 µM

O=[N+]([O-])c1c[nH]c(-c2n[nH]c(=S)n2/N=C/c2ccc(F)c([N+](=O)[O-])c2)c1
IC50 (enzyme activity; Ellman): 15.5 µM

COc1ccc(S(=O)(=O)Oc2ccc(C=NNC(=O)c3ccc(F)cc3)cc2)cc1
IC50 (enzyme activity; Ellman): 0.0121 µM

Cn1cc(-c2cc(C(=O)NN=Cc3ccccc3O)no2)c2ccccc21
IC50 (enzyme activity): > 100 µM

C#CCN(C)CCCCCCOCc1ccc(CN(C)c2c3c(nc4ccccc24)CCCC3)cc1
IC50 (enzyme activity; Ellman): 1.57 µM

COc1ccc(S(=O)(=O)Oc2ccccc2C=NNC(=O)c2ccc(F)cc2)cc1
IC50 (enzyme activity; Ellman): 0.107 µM

COc1ccccc1C(=O)NCCN1CCCCC1
IC50 (enzyme activity; Ellman): 4.7 µM

C#CCN(C)CCCOc1cccc(CN(C)c2c3c(nc4ccccc24)CCCC3)c1
IC50 (enzyme activity; Ellman): 2.82 µM

O=[N+]([O-])c1c[nH]c(-c2n[nH]c(=S)n2/N=C/c2ccc(C(F)(F)F)cc2)c1
IC50 (enzyme activity; Ellman): 5.1 µM

O=C(NCCN1CCCCC1)c1ccc(F)cc1
IC50 (enzyme activity; Ellman): 3.1 µM

Cn1cc(-c2cc(C(=O)NN=Cc3cccc([N+](=O)[O-])c3)no2)c2ccccc21
IC50 (enzyme activity): 45.6 µM

O=C(NCCN1CCCCC1)c1ccc(Cl)cc1
IC50 (enzyme activity; Ellman): 46 µM

Cn1cc(-c2cc(C(=O)NN=Cc3ccccc3)no2)c2ccccc21
IC50 (enzyme activity): > 100 µM

O=[N+]([O-])c1c[nH]c(-c2n[nH]c(=S)n2/N=C/c2cc(O)cc(F)c2)c1
IC50 (enzyme activity; Ellman): 8.8 µM

C#CCN(C)CCCCCOc1cccc(CN(C)c2c3c(nc4ccccc24)CCCC3)c1
IC50 (enzyme activity; Ellman): 2.6 µM

O=[N+]([O-])c1c[nH]c(-c2n[nH]c(=S)n2/N=C/c2ccc(Br)c(Br)c2)c1
IC50 (enzyme activity; Ellman): 27.1 µM

COc1ccc(S(=O)(=O)Oc2cccc(C=NNC(=O)c3ccc(F)cc3)c2)cc1
IC50 (enzyme activity; Ellman): 0.0895 µM

C#CCN(C)CCCCCOCc1ccc(CN(C)c2c3c(nc4ccccc24)CCCC3)cc1
IC50 (enzyme activity; Ellman): 4.84 µM

COc1ccc(S(=O)(=O)Oc2ccc(C=NNC(=O)c3ccc(F)cc3)cc2OC)cc1
IC50 (enzyme activity; Ellman): 0.0614 µM

C#CCN(C)CCCCOCc1ccc(CN(C)c2c3c(nc4ccccc24)CCCC3)cc1
IC50 (enzyme activity; Ellman): 2.36 µM

O=[N+]([O-])c1c[nH]c(-c2n[nH]c(=S)n2/N=C/c2ccc(F)cc2O)c1
IC50 (enzyme activity; Ellman): 7.1 µM

COc1ccccc1C=NNC(=O)c1cc(-c2cn(C)c3ccccc23)on1
IC50 (enzyme activity): 34.2 µM

O=[N+]([O-])c1c[nH]c(-c2n[nH]c(=S)n2/N=C/c2ccc(Cl)c([N+](=O)[O-])c2)c1
IC50 (enzyme activity; Ellman): 13.2 µM

Cn1cc(-c2cc(C(=O)NN=Cc3ccccc3Cl)no2)c2ccccc21
IC50 (enzyme activity): > 100 µM

CNC(=O)c1ccc(-c2cnn3ccc(C(=O)N(C)c4ccc(Cl)c(C(=O)O)c4)cc23)cc1
IC50 (cell-free assay): > 30 µM

O=[N+]([O-])c1c[nH]c(-c2n[nH]c(=S)n2/N=C/c2c(O)cc(O)cc2O)c1
IC50 (enzyme activity; Ellman): 6.2 µM
